This is an account of results in ChEMBL document CHEMBL1799960, “Diadenosine 5',5''-(boranated)polyphosphonate analogues as selective nucleotide pyrophosphatase/phosphodiesterase inhibitors” (J Med Chem, 2010).

The target in assay [1] is T1, Ectonucleotide pyrophosphatase/phosphodiesterase family member 1 (Homo sapiens, UniProt P22413).
T1 sequence (P22413 whole entry): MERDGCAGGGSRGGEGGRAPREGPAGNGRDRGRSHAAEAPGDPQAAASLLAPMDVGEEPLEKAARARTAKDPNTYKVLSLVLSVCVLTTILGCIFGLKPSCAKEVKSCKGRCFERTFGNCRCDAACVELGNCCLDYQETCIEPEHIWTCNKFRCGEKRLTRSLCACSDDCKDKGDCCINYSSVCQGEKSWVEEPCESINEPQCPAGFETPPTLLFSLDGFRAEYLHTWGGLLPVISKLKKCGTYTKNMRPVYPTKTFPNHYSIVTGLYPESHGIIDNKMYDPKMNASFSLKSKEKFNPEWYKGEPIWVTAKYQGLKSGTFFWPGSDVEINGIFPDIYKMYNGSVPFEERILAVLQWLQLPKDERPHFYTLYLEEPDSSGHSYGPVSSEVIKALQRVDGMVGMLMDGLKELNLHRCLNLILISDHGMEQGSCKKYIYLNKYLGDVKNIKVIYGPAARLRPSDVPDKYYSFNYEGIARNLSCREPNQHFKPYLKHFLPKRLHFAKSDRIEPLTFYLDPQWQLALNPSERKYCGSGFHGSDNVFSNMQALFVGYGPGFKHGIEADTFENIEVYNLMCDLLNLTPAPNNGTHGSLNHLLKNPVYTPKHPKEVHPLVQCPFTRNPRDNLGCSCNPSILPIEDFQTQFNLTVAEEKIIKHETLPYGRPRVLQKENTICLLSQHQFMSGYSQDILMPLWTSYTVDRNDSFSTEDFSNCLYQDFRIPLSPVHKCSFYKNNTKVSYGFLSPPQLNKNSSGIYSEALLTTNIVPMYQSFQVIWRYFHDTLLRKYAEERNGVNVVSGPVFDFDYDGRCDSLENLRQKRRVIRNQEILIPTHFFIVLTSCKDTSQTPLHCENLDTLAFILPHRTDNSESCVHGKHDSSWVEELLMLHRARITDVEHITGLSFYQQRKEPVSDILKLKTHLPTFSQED
The assay can be described thus: Inhibition of human NPP1 expressed in COS7 cells assessed as production of p-nitrophenol using pnp-TMP as the substrate after 15 mins […]. The format is cell-based, COS-7. The method in brief: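 Human NPP1 COS-7 extract in Tris pH 8.5 buffer at 37 °C with pnp-TMP; p-nitrophenol read at 405 nm after 15 min. […] Values from Dixon and Cornish-Bowden plots of three independent experiments in triplicate.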

In assay [2] the target is T2, Ectonucleotide pyrophosphatase/phosphodiesterase family member 1 (Homo sapiens) (UniProt P22413).
T2 sequence (whole entry): T1 sequence (P22413 whole entry)
Description: Activity of human NPP1 expressed in COS7 cells assessed as production of p-nitrophenol using Ap5A as the substrate at 100 uM after 30 mins by malachite green reagent method. The settings on record: COS-7. The format is cell-based.

For assay [3], the target named is T3, Ectonucleoside triphosphate diphosphohydrolase 8 (Homo sapiens) (UniProt Q5MY95).
T3 sequence (whole entry): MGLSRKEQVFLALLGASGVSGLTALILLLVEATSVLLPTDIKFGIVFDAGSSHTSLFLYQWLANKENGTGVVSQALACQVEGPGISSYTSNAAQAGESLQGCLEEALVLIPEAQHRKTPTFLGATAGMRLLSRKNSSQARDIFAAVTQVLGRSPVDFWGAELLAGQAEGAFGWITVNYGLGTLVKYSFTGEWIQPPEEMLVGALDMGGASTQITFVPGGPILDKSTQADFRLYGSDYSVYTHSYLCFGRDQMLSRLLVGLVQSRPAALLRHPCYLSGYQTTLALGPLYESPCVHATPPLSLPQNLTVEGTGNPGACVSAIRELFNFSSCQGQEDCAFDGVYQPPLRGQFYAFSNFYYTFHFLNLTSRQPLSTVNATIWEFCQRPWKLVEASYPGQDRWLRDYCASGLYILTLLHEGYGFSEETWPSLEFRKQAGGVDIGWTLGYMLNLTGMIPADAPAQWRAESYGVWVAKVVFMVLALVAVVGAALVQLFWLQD
Description: Inhibition of human NTPDase8 expressed in COS7 cells assessed as amount of inorganic phosphate released using ATP as the substrate at 100 uM after 15 mins by malachite green reagent method. It is filed as cell-based. As to conditions: COS-7. The procedure, abridged: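 Protein extracts of transfected COS-7 cells (ecto-5'-nucleotidase: 100 μM AMP substrate; NTPDases: 100 μM ATP) were preincubated 3 min at 37 °C in Tris-Ringer pH 7.3 with inhibitor at 100 μM final. After 15 min, malachite green stop; Pi read at 630 nm. Activity given as % of substrate-only control. Mean ± SD of three experiments in triplicate.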

Assay [4] concerns the target T2, Ectonucleotide pyrophosphatase/phosphodiesterase family member 1 (Homo sapiens). The assay can be described thus: Inhibition of human NPP1 in human Saos2 cells assessed as production of p-nitrophenol using pnp-TMP as the substrate […]. It is filed as cell-based. As to conditions: SAOS-2.
The target in another assay is P2Y purinoceptor 1 (Homo sapiens, UniProt P47900). The assay can be described thus: Agonist activity at GFP tagged-human P2Y1 receptor expressed in human 1321N1 cells assessed as elevation in calcium level after 30 mins by fluorescence spectrophotometric analysis. It is filed as functional, cell-based.
Assay [5] addresses T4, Ectonucleotide pyrophosphatase/phosphodiesterase family member 3 (Homo sapiens) (UniProt O14638).
T4 sequence (whole entry): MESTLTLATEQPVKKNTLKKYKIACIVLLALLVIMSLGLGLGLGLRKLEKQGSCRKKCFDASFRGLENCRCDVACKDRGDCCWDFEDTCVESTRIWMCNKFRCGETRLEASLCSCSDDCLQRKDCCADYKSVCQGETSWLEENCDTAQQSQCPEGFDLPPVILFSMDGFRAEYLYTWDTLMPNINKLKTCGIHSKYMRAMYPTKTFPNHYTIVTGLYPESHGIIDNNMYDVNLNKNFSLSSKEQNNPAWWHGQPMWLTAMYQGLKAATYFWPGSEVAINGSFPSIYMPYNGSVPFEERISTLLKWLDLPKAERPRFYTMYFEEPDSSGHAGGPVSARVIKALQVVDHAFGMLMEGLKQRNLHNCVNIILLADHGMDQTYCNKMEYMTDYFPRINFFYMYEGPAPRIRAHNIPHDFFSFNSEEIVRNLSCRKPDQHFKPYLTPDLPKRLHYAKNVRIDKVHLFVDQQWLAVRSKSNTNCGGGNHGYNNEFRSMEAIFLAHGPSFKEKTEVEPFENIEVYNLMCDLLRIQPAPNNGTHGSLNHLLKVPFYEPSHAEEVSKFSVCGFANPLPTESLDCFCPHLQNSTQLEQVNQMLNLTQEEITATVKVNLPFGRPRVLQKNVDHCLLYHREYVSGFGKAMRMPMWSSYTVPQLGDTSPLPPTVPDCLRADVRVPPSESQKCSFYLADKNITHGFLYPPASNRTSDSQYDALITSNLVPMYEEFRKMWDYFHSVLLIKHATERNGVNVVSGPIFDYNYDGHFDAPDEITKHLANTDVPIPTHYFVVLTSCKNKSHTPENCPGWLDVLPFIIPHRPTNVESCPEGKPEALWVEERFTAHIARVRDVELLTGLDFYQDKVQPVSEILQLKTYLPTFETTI
The assay can be described thus: Inhibition of human NPP3 expressed in COS7 cells assessed as amount of inorganic phosphate released using ATP as the substrate at 100 uM after 15 mins by malachite green reagent method. The settings on record: COS-7. It is filed as cell-based.

SMILES strings stand for the structures. Activity calls are given as the source filed them. The rule behind the calls is not given here. Some results are limits rather than exact numbers.

Chain of P2Y purinoceptor 1 (P47900 whole entry): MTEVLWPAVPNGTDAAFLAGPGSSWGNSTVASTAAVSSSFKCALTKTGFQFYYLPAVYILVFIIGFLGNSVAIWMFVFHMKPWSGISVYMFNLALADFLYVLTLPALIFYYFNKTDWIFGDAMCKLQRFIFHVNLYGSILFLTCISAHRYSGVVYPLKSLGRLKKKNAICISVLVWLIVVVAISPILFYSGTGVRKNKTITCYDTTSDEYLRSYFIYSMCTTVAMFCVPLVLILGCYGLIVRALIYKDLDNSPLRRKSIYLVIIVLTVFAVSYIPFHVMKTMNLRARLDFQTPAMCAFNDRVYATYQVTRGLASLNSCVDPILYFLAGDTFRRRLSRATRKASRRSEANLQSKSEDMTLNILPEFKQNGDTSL

A word on the IC50: it is the concentration that inhibits the measured activity by half. A word on the Ki: it is a dissociation constant, usually derived from enzyme kinetics or from competition with a known ligand. As usually defined, the inhibition is the percentage by which the read-out fell short of the control. The term EC50 denotes the concentration needed to bring the measured effect to its halfway point. As for `Nc1ncnc2c1ncn2[C@H]1C[C@H](O)[C@@H](COP(=O)(O)CP(=O)(O)OP(=O)(O)CP(=O)(O)OC[C@H]2O[C@@H](n3cnc4c(N)ncnc43)C[C@@H]2O)O1`, in assay [1], the IC50 was found to be 50 µM and the Ki was 51 µM. Besides, the Activity in assay [2] was 2.3%. Moreover, in assay [3], the inhibition result is “inactive”. In assay [4], the inhibition was determined as 80%. On P2Y purinoceptor 1, the EC50 was found to be 30 µM. In addition, in assay [5], the inhibition is 90%.
For the molecule `BP(=O)(OP(=O)(O)CP(=O)(O)OC[C@H]1O[C@@H](n2cnc3c(N)ncnc32)[C@H](O)[C@@H]1O)OP(=O)(O)CP(=O)(O)OC[C@H]1O[C@@H](n2cnc3c(N)ncnc32)[C@H](O)[C@@H]1O`, in assay [1], the IC50 was found to be 63 µM. Moreover, in assay [1], the Ki worked out at 20 µM. For the same molecule, in assay [2], the Activity came to 7.5%. In addition, the inhibition result in assay [3] is “inactive”. The inhibition in assay [4] and in assay [5] was 90% each time. For the same molecule, the EC50 at P2Y purinoceptor 1 was 0.3 µM.
Turning to `Nc1ncnc2c1ncn2[C@@H]1O[C@H](COP(=O)(O)CP(=O)(O)OP(=O)(O)CP(=O)(O)OC[C@H]2O[C@@H](n3cnc4c(N)ncnc43)[C@H](O)[C@@H]2O)[C@@H](O)[C@H]1O`, in assay [1], the IC50 stood at 33 µM and the inhibition constant (Ki) came to 13 µM. Further, the Activity in assay [2] is 13%. The inhibition result in assay [3] is “inactive”. For the same molecule, the inhibition in assay [4] came to 80%. The EC50 on P2Y purinoceptor 1 was found to be 9 µM. Besides, the inhibition in assay [5] stood at 65%.
In the case of `BP(=O)(OP(=O)(O)CP(=O)(O)OC[C@H]1O[C@@H](n2cnc3c(N)ncnc32)C[C@@H]1O)OP(=O)(O)CP(=O)(O)OC[C@H]1O[C@@H](n2cnc3c(N)ncnc32)C[C@@H]1O`, in assay [1], the IC50 amounted to 13 µM and the Ki came to 9 µM. The inhibition result in assay [3] is “inactive”. The inhibition in assay [4] was 90%. Besides, the EC50 at P2Y purinoceptor 1 was not below 30 µM. Also, the inhibition in assay [5] amounted to 65%.
